Assay outcomes as filed in PubChem.
V1aR counter: activates human V1a receptor in oxytocin agonist counter-screen | CHO-V1R cells, Fluo-8 calcium fluorescence, agonist mode; 0% DMSO, 100% 3 nM vasopressin | activation, % at 3 µM | hit rate 0.25% among 320,000 | AID 2797;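 active = activation above the mean activation of all tested compounds plus 3 SD, per screening run, cut at about 20% in these data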;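 note: signal is peak over basal fluorescence ratio across a 100 second FLIPR read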
Target sequence (P37288 whole entry, looked up): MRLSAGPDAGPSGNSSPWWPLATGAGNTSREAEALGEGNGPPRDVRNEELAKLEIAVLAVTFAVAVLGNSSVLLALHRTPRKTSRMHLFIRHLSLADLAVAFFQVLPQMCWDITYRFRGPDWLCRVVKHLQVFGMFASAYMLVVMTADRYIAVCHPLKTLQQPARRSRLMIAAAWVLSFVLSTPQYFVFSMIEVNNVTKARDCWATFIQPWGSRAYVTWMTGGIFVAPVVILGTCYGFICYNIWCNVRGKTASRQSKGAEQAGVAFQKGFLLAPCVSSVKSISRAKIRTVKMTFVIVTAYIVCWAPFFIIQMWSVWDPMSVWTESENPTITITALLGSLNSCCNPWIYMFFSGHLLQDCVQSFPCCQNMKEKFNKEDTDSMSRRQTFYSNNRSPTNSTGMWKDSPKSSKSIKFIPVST
TRPML3 agonist: agonists of human TRPML3 channel; activation, % at 3 µM; Q8TDD5; HEK293 TRPML3-YFP, Fluo-8 calcium fluorescence; 100% = the carbachol control signal; hit rate 0.29% among 220,000;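 active = activation above its plate's cutoff, the mean activation of the plate's test wells plus 3 SD, cut at about 12% in these data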;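 note: 0% = DMSO only wells and 100% = carbachol wells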
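Test system: HEK293 cells stably carrying human TRPML3-YFP; Doses: single dose, 3 µM final nominal compound, 0.3% DMSO final; Schedule: dye loading 1 h 37 °C then 30 min ambient, 125 s read; Technique: Fluo-8 calcium fluorescence; Benchmarks: high control carbachol 87 µM, low control DMSO.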
OXTR potentiator: potentiates the human oxytocin receptor response; P30559; hit rate 0.061% among 320,000; CHO-OTR cells, Fluo-8 calcium fluorescence, potentiator mode; 0% = oxytocin EC15, 100% = EC100; activation, % at 3 µM;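 active = activation above that plate's cutoff, the mean activation of tested compounds plus 3 SD, cut at about 6.6% in these data, passing the limit was not always enough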;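 note: 100% uses oxytocin at 75 nM as the full agonist control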
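Assay system: CHO cell line stably expressing human OTR | Also added: Oxytocin at about EC15, sub-maximal agonist stimulus | Times: Compound 6 min at room temperature before oxytocin, 100 s read | Measured by: Fluo-8 intracellular calcium fluorescence, ex 470-495, em 515-575 nm | Controls: EC15 oxytocin alone as 0%, 75 nM oxytocin as 100%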
zfTRPN1 agonist: activates the zebrafish TRPN1 channel; activation, % at 3 µM; hit rate 0.18% among 220,000; HEK293 zebrafish TRPN1-YFP, Fluo-8 calcium fluorescence; 100% = response to 87 µM carbachol;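 active = activation above its plate's cutoff, the mean activation of test wells on that plate plus 3 SD, cut at about 19% in these data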;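 note: 0% = DMSO alone and 100% = 87 µM carbachol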
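Assay system: Zebrafish TRPN1-YFP in HEK293 cells | Incubation: Dye loading 1 h at 37 °C, then 30 min room temperature | Measured by: Kinetic Fluo-8 fluorescence, ex 470-495, em 515-575 nm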
OXTR ag: human OXTR agonism | P30559 | CHO-OTR cells, Fluo-8 calcium fluorescence; normalized: DMSO 0%, oxytocin 100% | activation, % at 3 µM | hit rate 0.32% among 320,000 | AID 2435;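 active = activation above the mean of all tested compounds plus 3 SD, cutoff set per screening run, cut at about 20% in these data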;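 note: peak over basal fluorescence ratio from a 100 s FLIPR kinetic read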
An asterisk follows results filed as active; . = not tested or not shown; + = active, no number. Rows were chosen to be rich in hits. Some 0.59% of all compounds tested hit in one or more screens of this group.

SMILES	V1aR counter	TRPML3 agonist	OXTR potentiator	zfTRPN1 agonist	OXTR ag
CC(=O)Nc1nnc(S(=O)(=O)N2CCN(c3ccc([N+](=O)[O-])cc3Cl)CC2)s1	6.3	.	-12.1	.	4.4
CCOc1ccc(C(C)=O)cc1COC(=O)CNC(=O)C12CC3CC(CC(C3)C1)C2	2.4	.	-9.0	.	0.3
CCCOc1ccc(C(=O)NNC(=S)NC(=O)c2cc(-c3ccc(Cl)cc3)nc3ccccc23)cc1	1.5	-0.5	-10.6	-0.8	2.2
CCC1(c2ccc(F)cc2)NC(=O)N(CC(=O)N2CCc3ccccc32)C1=O (stereo not drawn)	27.1*	.	-14.8	.	29.1*
COc1ccccc1N(CC(=O)NC(C)(C)C)S(=O)(=O)c1cccs1	-1.5	0.2	-8.1	41.6*	-2.8
Nc1ccc2nc3c(=O)n(C4CCCCC4)c(=O)[nH]c3nc2c1	159.2*	43.1*	-8.3	79.5*	91.3*
CC(=O)N1c2ccc(S(=O)(=O)N3CCCCC3)cc2CC1C(=O)Nc1ccc(C)cc1 (stereo not drawn)	1.0	.	7.8	.	-0.5
O=C(Nc1nnc(C(F)(F)F)s1)c1ccc(Br)s1	9.2	19.3*	-8.5	28.7*	19.3
CN1CCC(N(C)S(=O)(=O)c2ccc(NC(=O)COc3ccc(Cl)cc3)cc2)CC1	24.1*	.	-9.8	.	24.6*
Cc1ccc(-c2c(C(=O)N/N=C/c3ccc(OC(C)C)cc3)nnn2-c2nonc2N)cc1	36.6*	.	2.9	.	30.5*
COc1cccc(-c2c(C(=O)N/N=C/c3cccs3)nnn2-c2nonc2N)c1	28.1*	.	-8.3	.	21.4*
O=C(NC1CCCCC1)C1CCC(=O)N(Cc2cccc(C(F)(F)F)c2)C1 (stereo not drawn)	-0.6	.	-3.1	.	-0.5
CC(=O)Nc1ccc(C(=O)OCCc2ccccc2)cc1	3.9	.	-3.2	.	4.2
O=C(Cc1ccccc1F)Nc1ccc(S(=O)(=O)Nc2ncccn2)cc1	0.5	.	3.7	.	0.8
CCC1(c2ccc(F)cc2)NC(=O)N(CC(=O)Nc2ccccc2C)C1=O (stereo not drawn)	9.4	.	-10.0	.	18.1
COC(=O)Cn1c(O)c(N=NC(=O)CNC(=O)COc2cccc(C)c2)c2ccccc21	3.2	.	-3.1	.	0.7
CC(CCc1ccccc1)NCc1cccc2ccccc12 (stereo not drawn)	8.0	.	-13.2	.	7.7
CCN(CC(=O)NCc1ccc(F)cc1)C(=O)c1ccc(C)o1	0.6	.	3.8	.	0.3
COc1ccc(Cl)cc1N(CC(=O)N1CCCC1)S(=O)(=O)c1ccc(C)cc1	0.4	.	-5.5	.	0.8
O=C(Nc1ccc(Cl)cc1)C1CCCN(c2cnccn2)C1 (stereo not drawn)	2.4	.	-9.9	.	3.3
COc1ccc(C2C=C(c3ccccc3)Nc3nc(CCCO)nn32)cc1 (stereo not drawn)	-0.8	0.1	-15.3	0.4	-0.9
CN1Cc2sc(NC(=S)NC(=O)c3ccccc3)c(C#N)c2CC1(C)C	34.0*	4.9	-9.7	6.6	32.3*
O=S(=O)(Nc1ccccc1)c1ccc(Oc2ncc(C(F)(F)F)cc2Cl)cc1	21.8*	4.0	-24.7	7.3	30.4*
Nc1nonc1-n1nnc(C(=O)N/N=C/c2cccs2)c1-c1ccc2c(c1)OCO2	51.6*	.	-11.9	.	35.1*
Cc1cc2nc3c(=O)[nH]c(=S)[nH]c3nc2cc1NC(=O)C(F)(F)F	80.0*	.	-16.7	.	55.0*
SMILES	V1aR counter	TRPML3 agonist	OXTR potentiator	zfTRPN1 agonist	OXTR ag
Cc1cc2nc3c(=O)n(CCc4ccccc4)c(=O)[nH]c3nc2cc1N	41.3*	10.6	-17.4	51.0*	64.4*
CC(C)(C)C(=O)NC(=S)NNC(=O)c1sc2ccccc2c1Cl	111.9*	23.2*	-21.3	49.0*	99.1*
COC(=O)CCN1CCN(S(=O)(=O)c2ccc3c(c2)OCCO3)CC1	0.0	.	-1.5	.	0.5
CC(C)OC(=O)c1c2c(n3ccccc13)C(=O)c1ccccc1C2=O	31.2*	4.7	-16.9	9.7	24.6*
CCN(CC)c1ccc2c(-c3ccc(S(=O)(=O)O)cc3S(=O)(=O)[O-])c3ccc(=[N+](CC)CC)cc-3oc2c1	179.8*	.	-9.6	.	266.0*
CN1/C(=C\C=C2/SC(=S)N(CC(=O)O)C2=O)C(C)(C)c2ccccc21	148.2*	12.1*	-16.9	41.4*	110.6*
Cc1cccc(S(=O)(=O)N2CCn3cccc3C2C)c1 (stereo not drawn)	-0.3	.	-6.1	.	-2.0
COCCCNc1c2c3c(cccc3[nH]c1=O)C(=O)c1ccccc1-2	532.9*	105.1*	-10.8	202.7*	589.9*
CCOc1ccc(NS(=O)(=O)c2ccc(C(=O)NCC3(N4CCCCC4)CCCCC3)cc2)cc1	24.8*	.	-11.0	.	35.5*
O=C(Nc1nnc(-c2ccccc2Cl)o1)c1nc2ccccc2s1	58.5*	95.1*	-9.7	89.2*	50.4*
C=CCNc1ncnc2c1[nH]c1ccccc12	5.3	0.2	-9.5	6.2	6.4
CCN1/C(=C/C=C/c2oc3ccc4ccccc4c3[n+]2CC)Oc2ccc3ccccc3c21	45.2*	31.4*	-5.5	72.5*	39.4*
Cc1cc(/C=C2\C(=N)N3N=C(S(C)(=O)=O)SC3=NC2=O)c(C)n1Cc1ccccc1	-0.6	-0.1	-12.2	-0.1	-0.8
CCOc1cc(N(CC)CC)ccc1/C=C(/C#N)c1nc2ccccc2[nH]1	115.8*	3.0	-24.4	7.0	114.1*
COc1cc2cncc(Cc3ccc(Cl)cc3)c2cc1OC	7.1	.	-6.1	.	4.2
O=c1cc2oc3cc(O)c(O)cc3c(-c3ccccc3O)c-2cc1O	.	12.3*	.	17.6	.
CCNC(=O)CN(c1ccccc1OC)S(=O)(=O)c1cccs1	-0.1	0.8	0.2	1.5	-1.5
CCNC(=O)/C(=C/c1ccco1)NC(=O)/C=C/c1ccccc1	1.9	-0.6	-3.2	1.1	2.3
O=C(N/N=C/c1ccc(O)cc1)c1ccc(COc2cc(Cl)ccc2Cl)o1	33.2*	10.5	-23.1	23.6*	32.7*
CCN(CC)c1ccc(/C=C(/C#N)c2nc3ccc(C)cc3[nH]2)c(OC(C)C)c1	49.8*	22.7*	-14.1	29.7*	69.0*
Cc1ccc(/C=N/NC(=O)c2nnn(-c3nonc3N)c2-c2cccs2)cc1	42.4*	.	-9.8	.	56.4*
CCCc1ccc(C(C)NC(=S)NCc2ccc(F)cc2)cc1 (stereo not drawn)	21.4*	.	-17.2	.	21.2*
COc1cc(/C=C2\S/C(=N/S(=O)(=O)Cc3ccccc3)NC2=O)c([N+](=O)[O-])cc1OC	1.6	1.4	2.9	0.7	1.6
CCCC(C(=O)Nc1ccc(S(=O)(=O)N2CCOCC2)cc1)c1ccccc1 (stereo not drawn)	20.5*	.	-15.9	.	28.1*
CN(C)c1ccc(/C=C/C(=O)c2cccc(Br)c2)cc1	154.7*	91.9*	-9.8	163.5*	94.4*
CC(C)(C)C(=O)c1sc2nc(-c3cccs3)cc(C(F)(F)F)c2c1N	3.8	0.6	-4.8	1.1	3.0
